The values below come from publication PMC12328631 (Nature Communications, 2025).

The target in one data set is Sec61 translocon (Homo sapiens, UniProt P61619). The data set is described as follows: RELITE assay, FLuc equipped with the SP of CD4. The note with it: for response of the RELITE assay (FLuc/RLuc ratio): Fig. S8b; for response of the RELITE assay (FLuc/RLuc ratio) / effect on FLuc activity (FLuc/RLuc ratio): HEK293, 6 hours; for effect on FLuc/RLuc ratio: Fig. 1h, 6 hours of treatment, non-selective Sec61 inhibitors; for effect on FLuc activity (FLuc/RLuc ratio): Tunicamycin 10 μg/ml, Thapsigargin 3 μM. In kind it is cell-based.

Data set [1] concerns Firefly luciferase (FLuc) reporter equipped with the SP of CD4. The data set can be described thus: FLuc enzymatic activity in HEK293 transfected with the IRES-vector. In kind it is cell-based, human. In outline:
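HEK293 cells were transiently transfected with a bicistronic IRES vector carrying the CD4 signal peptide-FLuc reporter. For fractionation, cells were treated 24 h post-transfection for 6 h, mechanically lysed and ultracentrifuged into P100 and S100 fractions, and FLuc was read on each. For the time course, cells were replated 8 h post-transfection, treated 16 h later, and FLuc was read up to 6 h. For the chase, 100 µg/ml cycloheximide was added for 2 h after 6 h treatment.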

In a further data set the test system is HA-FLuc. The data set can be described thus: HA-FLuc protein levels by western blotting. In kind it is cell-based, human. The note with it: total cell extract, 6 h. In outline: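 HEK293 cells were transfected with the IRES vector and replated after 8 h, then treated 16 h later for up to 6 h. Total extracts were made in B-Buffer (50 mM HEPES, 150 mM NaCl, 1% Triton X-100, protease inhibitors) and equalised by Bradford. Cytosolic and membrane fractions came from syringe lysis and differential centrifugation. Western blots used anti-HA, with GAPDH and calnexin as fraction markers.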
(In general: A western blot detects proteins with antibodies after separation by electrophoresis.)

A further data set relates to PD-L1. In kind it is cell-based, human. The note with it: read-out: IC50 (PD-L1-HA protein levels); GB138 stably expressing SPnPD-L1-HA, 0 to 20 μM, 24 hours (Fig. S4). In outline:
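GB138 glioblastoma cells stably expressing SPnPD-L1-HA were kept at 37 °C in DMEM with 10% FBS, 2 mM L-Gln and 400 μg/ml G418. Cells were exposed to test compounds at 0 to 20 μM for 24 h. Extracts in Triton-containing B-Buffer were resolved by SDS-PAGE and PD-L1-HA levels quantified by western blot with ECL, using calnexin as loading control. IC50 was taken from the titration curve.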

The next data set has as its system GB138 cells. The data set can be described thus: Cell viability assay. In kind it is cell-based, human. The note with it: GB138 (Fig. S5).

Peptide text beside a SMILES is read from it. * marks the point of attachment. Cbz = O=C(OCc1ccccc1)*

Chain of Sec61 translocon (P60468 2-96): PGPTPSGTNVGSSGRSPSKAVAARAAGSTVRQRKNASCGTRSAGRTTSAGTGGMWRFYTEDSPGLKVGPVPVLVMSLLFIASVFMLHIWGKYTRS
Chain of Sec61 translocon (P61619 whole entry): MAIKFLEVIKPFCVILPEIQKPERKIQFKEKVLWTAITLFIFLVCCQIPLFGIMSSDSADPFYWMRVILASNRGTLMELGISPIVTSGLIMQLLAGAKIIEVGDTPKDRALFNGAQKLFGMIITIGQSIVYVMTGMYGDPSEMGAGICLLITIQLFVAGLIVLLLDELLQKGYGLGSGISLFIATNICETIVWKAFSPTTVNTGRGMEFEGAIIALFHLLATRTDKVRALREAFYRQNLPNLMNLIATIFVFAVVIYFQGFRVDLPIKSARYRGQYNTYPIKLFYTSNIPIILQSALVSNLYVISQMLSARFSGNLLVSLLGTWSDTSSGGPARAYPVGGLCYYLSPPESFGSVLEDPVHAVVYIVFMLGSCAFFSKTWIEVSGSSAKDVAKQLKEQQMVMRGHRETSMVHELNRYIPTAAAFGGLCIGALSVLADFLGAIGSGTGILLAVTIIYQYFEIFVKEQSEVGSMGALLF
Chain of Sec61 translocon (P60059 whole entry, further chain): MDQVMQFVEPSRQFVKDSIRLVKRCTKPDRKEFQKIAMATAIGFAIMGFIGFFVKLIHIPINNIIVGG

As for `C[C@H]1CCC/C=C/[C@@H]2C[C@H](O)C[C@H]2[C@H](O)/C=C/C(=O)O1` [Brefeldin A], the “response of the RELITE assay (FLuc/RLuc ratio)” value (shortened to “response … (FLuc/RLuc ratio)”) on Sec61 translocon is “not responding”. The IC50 is the concentration that gives 50% inhibition. For the compound `C=C1CN(S(=O)(=O)c2ccc(C)cc2)CCCN(Cc2ccccc2)CCCN(S(=O)(=O)c2ccc(C)cc2)C1` [CADA, Cyclotriazadisulfonamide], in data set [1] (Fig. 1d, S100 vs P100), the “FLuc activity after cell fractionation” value is listed as “increased FLuc activity only in the cytosolic S100 fraction”. For the same compound, the “total HA-FLuc protein levels (western blotting)” value in the data set on HA-FLuc was “significant reduction of the total HA-FLuc protein levels”. The IC50 in the data set on PD-L1 is roughly 20 µM. In addition, the “CADA effect on FLuc activity under co-treatment with cycloheximide (CHX)” value on Sec61 translocon (Fig. S1b, CADA 20 μM + CHX 100 μg/ml, 6 hours) is “abrogated the CADA effect”. With `C[C@@H]1C[C@@H]([C@H](O)CC2CC(=O)NC(=O)C2)C(=O)[C@@H](C)C1` [Cycloheximide], the “response … (FLuc/RLuc ratio)” value at Sec61 translocon was “not responding”. For the compound `CC1(C)C(N(O)C(=O)Nc2ccc(Cl)cc2)N(c2ccc(Cl)cc2)C(=O)N1CC(=O)N/N=C/C=C/c1ccc([N+](=O)[O-])o1` (stereo not shown) [Eeyarestatin 1], the “total HA-FLuc protein levels (western blotting)” value in the data set with HA-FLuc is reported as “significant reduction of FLuc protein levels”. The “effect on FLuc/RLuc ratio” value on Sec61 translocon was “significant reduction of the FLuc/RLuc ratio”.

`CCN(CCO)CCCC(C)Nc1ccnc2cc(Cl)ccc12` (stereo not shown) [Hydroxychloroquine]: the “response … (FLuc/RLuc ratio)” value on Sec61 translocon is on record as “not responding”.

For `CC(C)C[C@@H](C=O)NC(=O)[C@H](CC(C)C)NC(=O)[C@H](CC(C)C)NC(=O)OCc1ccccc1` [MG132] (Cbz-Leu-Leu-Leu-aldehyde), the “FLuc enzymatic activity over time” value in data set [1] (Fig. 1e, up to 6 h) is reported as “time-dependent increment of the FLuc enzymatic activity”. As for `CC(=C\C=C\C(C)=C\[C@H](O)[C@@H](O)C[C@H](C)O)/C=C(C)/C=C/C(=O)O[C@H]1CCCC(=O)O[C@@H]([C@@H](C)C/C(C)=C/[C@@H](C)[C@H](O)C[C@@H](C)O)C/C=C(\C)C[C@@H]1C` [Mycolactone], on Sec61 translocon, the “effect on FLuc/RLuc ratio” value is given as “significant elevation of the FLuc/RLuc ratio”.

Take `COc1ccc(C[C@H](N)C(=O)N[C@H]2[C@@H](O)[C@H](n3cnc4c(N(C)C)ncnc43)O[C@@H]2CO)cc1` [Puromycin]: at Sec61 translocon, the “response … (FLuc/RLuc ratio)” value is on record as “not responding”.

Regarding `C/C=C(/C)C(=O)O[C@H]1C(C)=C2[C@H]([C@@H]1OC(=O)CCCCCCC)[C@@](C)(OC(C)=O)C[C@H](OC(=O)CCC)[C@@]1(O)[C@H]2OC(=O)[C@@]1(C)O` [Thapsigargin], the “effect on FLuc activity (FLuc/RLuc ratio)” value on Sec61 translocon (Fig. S1b) is “failed to increase activity”. Moreover, the “response … (FLuc/RLuc ratio)” value on Sec61 translocon is “not responding”. Take Tunicamycin: the “toxicity in cell viability assay” value in the data set on GB138 cells is reported as “highly toxic for the cells”. Also, the “effect on FLuc activity (FLuc/RLuc ratio)” value on Sec61 translocon (Fig. S1b) is on record as “significant elevation of the FLuc activity”.
